A selection: hits, their analogues and other compounds. The true share with any hit is near 5.1%.
APP 5'UTR act: APP 5'UTR luciferase reporter activation; SH-SY5Y APP 5'UTR luciferase reporter, luminescence; zero percent = DMSO vehicle wells; activation, % at 2 µM; 190,000 tested, 1% active; AID 1276;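 active = activation above a set limit, based on mean plus 3 SD of controls, cut at about 140% in these data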
STAT1 act-1: STAT1 signaling activation; NIH 3T3 STAT1-luciferase reporter, IFN-gamma, luminescence; 100% = IFN-gamma alone, no compound; activation (% of control), % at 5.5 µM; 200,000 tested, 2.6% active; AID 932;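 active = activation above the screen-wide mean activation plus 3 SD, cut at about 130% in these data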
NF-kB expr up: compounds increasing NF-kB expression in human neuronal cells; 190,000 tested, 1.6% active; fold change at 12.5 µM; NF-kB reporter expression; stronger effect = higher value; in the data active = fold change above about 3.3
STAT1 blocker: reduces IFN-gamma driven STAT1 reporter signal | AID 920 | NIH 3T3 STAT1-luciferase reporter, luminescence | 200,000 tested, 0.35% active | inhibition, % at 5.5 µM;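 active = inhibition above a set limit, the mean inhibition across all tested compounds plus 3 SD, cut at about 34% in these data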
STAT3 act-1: increases IL-6 driven STAT3 reporter signal | activation (% of control), % at 5.6 µM | 190,000 tested, 0.91% active | U3A cells, IL-6 STAT3-luciferase reporter, luminescence; 100% = signal with IL-6 EC80 alone;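 active = activation above the screen-wide mean of compound activation plus 3 SD, cut at about 130% in these data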
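Material: STAT3-luciferase reporter U3A cells. Controls: IL-6-treated wells, 100% activation. Read-out: % activation versus median of IL-6-stimulated wells. Probe or stimulus: IL-6 stimulus at 33 ng/mL final. Timing: compound 1 h, then IL-6 6 h at 37 °C. Signal: reporter luminescence signal.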
STAT3 inh-1: STAT3 signaling inhibition. U3A cells, IL-6 STAT3-luciferase reporter, luminescence; host cell line lacks STAT1. inhibition, % at 5.5 µM. 190,000 tested, 0.89% active. AID 862;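 active = inhibition above the mean inhibition across all screened compounds plus 3 SD, cut at about 44% in these data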
STAT3 inh-2: confirmation of STAT3 signaling inhibitors; shares compounds with STAT3 inh-1; U3A cells, IL-6 STAT3 luciferase reporter, luminescence; cell line lacks STAT1; inhibition, % at 5.7 µM; AID 1265; 1,200 tested, 45% active;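 active = inhibition above the hit cutoff computed for the primary STAT3 screen, cut at about 44% in these data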
NFkB inh 2: NF-kappaB inhibition in STAT3 inhibitor counter-screen. shares compounds with STAT3 inh-1. HEK293T NF-kB luciferase reporter, TNF-alpha induced. inhibition, % at 5.7 µM. 1,200 tested, 36% active;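 active = inhibition above the mean of solvent-only control wells plus 3 SD, cutoff set per campaign, cut at about 13% in these data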
STAT1 inh 2: STAT1 inhibition in STAT3 inhibitor counter-screen; shares compounds with STAT3 inh-1; NIH 3T3 STAT1-luciferase reporter, IFN-gamma induced, luminescence; inhibition, % at 5.7 µM; 1,200 tested, 27% active;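 active = inhibition above the mean plus 3 SD of solvent-only control wells, limit set per screening run, cut at about 16% in these data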
STAT3 act-2: STAT3 activation, confirmation assay; shares compounds with STAT3 act-1; U3A STAT3-luciferase reporter, IL-6 potentiation, luminescence; U3A cells lack STAT1; 100 means same as IL-6 alone; potentiation (% of control), % at 5.7 µM; 1,200 tested, 64% active;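 active = percent activation of the STAT3 luciferase reporter above a set limit taken from the earlier primary screen, cut at about 130% in these data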
NFkB act STAT3ct: counter-screen for STAT3 activators: NF-kappaB activation; 1,200 tested, 11% active; activation (% of control), % at 5.7 µM; shares compounds with STAT3 act-1; AID 1309; human cells, NF-kappaB reporter activation; in the data active = activation above about 120%;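 also: reporter induced by TNF-alpha stimulation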
STAT1 act-2: activates STAT1, counter-screen to STAT3 activators; shares compounds with STAT3 act-1; NIH 3T3 STAT1-luciferase reporter, IFN-gamma, luminescence; activation (% of control), % at 5.7 µM; 1,200 tested, 13% active; AID 1318;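 active = activation above the solvent-only control well mean plus 3 SD, set per screening run, cut at about 120% in these data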
STAT1 act conf: confirmation of STAT1 signaling activators; NIH 3T3 STAT1-luciferase reporter, IFN-gamma potentiation, luminescence; 100% = IFN-gamma EC80 alone, no compound; activation (% of control), % at 5.7 µM; shares compounds with STAT1 act-1; 1,200 tested, 97% active;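 active = activation above a set limit carried over from the earlier primary STAT1 screen, cut at about 140% in these data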
NFkB act STAT1ct: activates NF-kappaB, counter-screen to STAT1 activators; shares compounds with STAT1 act-1; HEK293T NF-kB luciferase reporter, TNF-alpha stimulated, luminescence; 100% = TNF-alpha with vehicle only; AID 1306; activation (% of control), % at 5.7 µM; 1,200 tested, 43% active;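 active = activation above the mean of solvent-only control wells plus 3 SD, set per campaign, cut at about 130% in these data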;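 also: TNF-alpha given at a submaximal dose yielding about 80% of full reporter signal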
STAT3 act 2: counter-screen for STAT1 activators: human STAT3 activation; shares compounds with STAT1 act-1; U3A cells STAT3-luciferase reporter, IL-6, luminescence; cells lack STAT1; 100 = IL-6 alone, no compound effect; activation (% of control), % at 5.7 µM; 1,200 tested, 46% active; AID 1316;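 active = activation above the solvent-only control well mean plus 3 SD, set per plate batch, cut at about 110% in these data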;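 also: higher means more STAT3 reporter activation so hits are non-selective activators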
Large screens that a line does not name were inactive (follow-up assays come after a bar, where shown).

CC(=O)c1c(-c2ccc(C)cc2)nc2c3ccccc3ccn12	STAT3 act-1 142 | STAT3 act-2 143 | NFkB act STAT3ct inactive | STAT1 act-2 inactive
CN(C)S(=O)(=O)c1cccc(NC(=O)COC(=O)c2cn(-c3ccccc3)nc2-c2ccccc2)c1	none
COc1ccc2nc(NC(=S)N(C)C)sc2c1	STAT1 act-1 171, NF-kB expr up 11, STAT3 inh-1 44 | STAT3 inh-2 inactive | NFkB inh 2 inactive | STAT1 inh 2 inactive | STAT1 act conf 257 | NFkB act STAT1ct inactive | STAT3 act 2 inactive
N#CC1=C(N)Oc2c(ccc3ccccc23)C1c1ccsc1 (stereo not given)	STAT3 act-1 138 | STAT3 act-2 inactive | NFkB act STAT3ct inactive | STAT1 act-2 inactive
CC1=C(C)C(=O)C(N2CCOCC2)=CC1=O	STAT3 act-1 143 | STAT3 act-2 139 | NFkB act STAT3ct inactive | STAT1 act-2 inactive
CN(C)C(=O)N1CCC(C(=O)NCc2cccs2)CC1	STAT3 act-1 145 | STAT3 act-2 inactive | NFkB act STAT3ct inactive | STAT1 act-2 inactive
CC1C/C(=C/c2ccccn2)C(=O)/C(=C/c2ccccn2)C1 (stereo not given)	STAT1 act-1 235, STAT3 inh-1 56 | STAT3 inh-2 inactive | NFkB inh 2 inactive | STAT1 inh 2 inactive | STAT1 act conf inactive | NFkB act STAT1ct inactive | STAT3 act 2 inactive
Cc1cc(C)nc(NC2=NCCN2C(=S)Nc2c(C)cccc2C)n1	none
COc1cc(OC)cc(C(=O)NC2=NCCS2)c1	none
COC(=O)c1cn[nH]c1NC(=S)Nc1ccc(C)cc1Cl	APP 5'UTR act 169, STAT1 act-1 170, STAT3 inh-1 50 | STAT3 inh-2 inactive | NFkB inh 2 inactive | STAT1 inh 2 inactive | STAT1 act conf 307 | NFkB act STAT1ct inactive | STAT3 act 2 inactive
CC(C)(C)C1C/C(=C/c2ccccn2)C(=O)/C(=C/c2ccccn2)C1 (stereo not given)	STAT1 act-1 221, STAT3 inh-1 48 | STAT3 inh-2 inactive | NFkB inh 2 52 | STAT1 inh 2 inactive | STAT1 act conf 199 | NFkB act STAT1ct inactive | STAT3 act 2 inactive
CN(C)S(=O)(=O)c1cccc(NC(=O)CN2C(=O)NC(Cc3c[nH]c4ccccc34)C2=O)c1 (stereo not given)	none
CCCCNC(=S)N/N=C1\C(=O)c2cccc3cccc1c23	none
O=C(Nc1nnc(-c2ccccc2Cl)o1)c1nc2ccccc2s1	STAT3 act-1 159 | STAT3 act-2 140 | NFkB act STAT3ct inactive | STAT1 act-2 inactive
O=C(Nc1nc(-c2ccccn2)cs1)c1ccc(Cl)s1	none
Cc1nc2ccsc2c(=O)n1-c1ccc(Cl)cc1	none
Cc1ccc(-c2cc3nc4c(c(=O)n3[nH]2)CCCC4)cc1	STAT1 act-1 174, STAT3 inh-1 44 (no result: NF-kB expr up) | STAT3 inh-2 inactive | NFkB inh 2 inactive | STAT1 inh 2 inactive | STAT1 act conf 232 | NFkB act STAT1ct inactive | STAT3 act 2 inactive
COc1ccc(-c2cc(C)nc3c(-c4ccccc4)cnn23)cc1	APP 5'UTR act 168, STAT1 act-1 167, STAT3 inh-1 51 (no result: NF-kB expr up) | STAT3 inh-2 inactive | NFkB inh 2 inactive | STAT1 inh 2 inactive | STAT1 act conf 266 | NFkB act STAT1ct inactive | STAT3 act 2 inactive
CC(C)(O)C#Cc1ccc(C(=O)N2CCN(c3ccc(Cl)cc3)CC2)cc1	none
Cc1cccc2cc(/C=C3\N=C(c4ccccc4)OC3=O)c(N3CCOCC3)nc12	none
O=C(CSc1ncn[nH]1)Nc1cc(S(=O)(=O)N2CCCC2)ccc1Cl	none
OC(Cc1cccnc1)(Cc1cccnc1)c1cc2ccccc2[nH]1	none
N/C(=N\O)C1COc2ccccc2O1 (stereo not given)	none
COC(=O)c1ccc(N=NN2CCOCC2)cc1	none
CCCCc1ccc(-c2ccc(C)cc2O)nc1	APP 5'UTR act 203, STAT1 act-1 156, NF-kB expr up 7.2, STAT3 inh-1 51 | STAT3 inh-2 inactive | NFkB inh 2 inactive | STAT1 inh 2 inactive | STAT1 act conf 198 | NFkB act STAT1ct inactive | STAT3 act 2 inactive
Cc1ccc2nc(-c3ccc(NC(=O)COC(=O)c4ccc([N+](=O)[O-])o4)cc3)sc2c1	STAT1 act-1 155, NF-kB expr up 6, STAT3 inh-1 55 | STAT3 inh-2 inactive | NFkB inh 2 inactive | STAT1 inh 2 inactive | STAT1 act conf 170 | NFkB act STAT1ct inactive | STAT3 act 2 inactive
O=C(Nc1ccccc1)c1cc2ccccc2o1	APP 5'UTR act 230, STAT1 act-1 153, NF-kB expr up 8.8, STAT3 inh-1 44 | STAT3 inh-2 inactive | NFkB inh 2 inactive | STAT1 inh 2 inactive | STAT1 act conf 227 | NFkB act STAT1ct 134 | STAT3 act 2 inactive
O=C(Nc1nc2c(s1)CCCC2)c1ccc(Br)o1	APP 5'UTR act 163, STAT1 act-1 165, NF-kB expr up 6.2, STAT3 inh-1 46 | STAT3 inh-2 inactive | NFkB inh 2 inactive | STAT1 inh 2 inactive | STAT1 act conf 217 | NFkB act STAT1ct inactive | STAT3 act 2 inactive
